Tests used:
CYP2A6 [1] = molecular target: T1, CYP2A6 (Homo sapiens, UniProt P11509); conditions: 50 μM tranylcypromine pretreatment 1 h, then 100 μM coumarin 1 h
T1 sequence (P11509 1-494): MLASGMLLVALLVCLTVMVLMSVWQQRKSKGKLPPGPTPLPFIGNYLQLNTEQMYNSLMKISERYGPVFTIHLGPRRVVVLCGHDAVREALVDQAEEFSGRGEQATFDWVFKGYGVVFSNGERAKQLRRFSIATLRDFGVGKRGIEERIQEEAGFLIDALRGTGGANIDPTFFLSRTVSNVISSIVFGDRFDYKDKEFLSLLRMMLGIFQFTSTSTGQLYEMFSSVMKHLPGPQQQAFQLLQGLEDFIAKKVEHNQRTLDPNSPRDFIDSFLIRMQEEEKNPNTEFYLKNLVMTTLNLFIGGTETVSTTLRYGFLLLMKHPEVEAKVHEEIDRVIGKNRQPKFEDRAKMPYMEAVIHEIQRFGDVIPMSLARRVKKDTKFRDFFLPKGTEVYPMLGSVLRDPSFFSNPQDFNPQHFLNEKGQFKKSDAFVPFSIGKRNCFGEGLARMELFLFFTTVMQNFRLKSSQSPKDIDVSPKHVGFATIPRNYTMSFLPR

CYP2A6 [2] = molecular target: T1, CYP2A6; assay: Cellular CYP2A6 inhibition screening; format: cell-based; conditions: for inhibition of cellular CYP2A6: flavoring agent at 500 μM
[3] = test system: CYP2A6-transduced BEAS-2B cells; assay: Cell viability by LDH release; format: cell-based; conditions: flavoring agent at 500 μM, 2 h total exposure, 50 μM coumarin, Figure S4
How it was run: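 CYP2A6-transduced BEAS-2B cells were grown to confluence in KGM and switched to KBM. They were exposed to flavoring agent at 500 μM for 1 h, then coumarin was added to 50 μM, for 2 h total, in triplicate wells. Medium was incubated 30 min with tetrazolium substrate and read at 490 nm absorbance. Maximal LDH was set by lysis buffer.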

| Structure (SMILES) | fluorescence (7-hydroxycoumarin formation) in CYP2A6-transduced cells (CYP2A6 [1]) | IC50 (CYP2A6 [2]) [µM] | mean percent of maximal LDH [3] [%] | inhibition of cellular CYP2A6 (CYP2A6 [2]) |
| --- | --- | --- | --- | --- |
| Cl.N[C@@H]1C[C@H]1c1ccccc1 (relative stereo) [tranylcypromine, trans-2-Phenylcyclopropylamine hydrochloride] | strongly reduced | – | – | – |
| O=C/C=C/c1ccccc1 [cinnamaldehyde, trans-cinnamaldehyde] | – | 7.4 | 6.6 | – |
| O=Cc1ccccc1 [benzaldehyde] | – | 7.6 | 8.9 | – |
| CC(=O)OCCC(C)C [isoamyl acetate] | – | > 500 | – | negligible inhibition |
| COc1cc(C=O)ccc1O [vanillin] | – | 200 | – | near-maximal inhibition |

Source: publication PMC10061538 (ACS Omega, 2023)
